Test results from PMC5680101 (The journal of physical chemistry. B, 2017).
Several values for one entry are separate records, joined by “and”; a condition that tells them apart may be missing. Identical values can stand only once. Like-named read-outs stand apart in the source and are kept apart here.

How the values were obtained:
Type in all cases: binding, E. coli
[1] = molecular target: FhuA ΔC/Δ5L (Escherichia coli, UniProt P06971, DEL561-566/INS560[…], form not given); conditions: for q (slope factor or transition steepness): calculated at the midpoint of the dissociation phase; for ΔRh: decrease in hydrodynamic radius as a result of detergent desolvation; for p (Hill coefficient): four-parameter Hill fit; for p (Hill coefficient) / Kd: pH 7.4, 24°C; for Kd: read-out: Kd (apparent dissociation constant), midpoint of dose-dependent dissociation phase; for ΔG: ΔG = RT ln Kd
FhuA ΔC/Δ5L, sequence (P06971 194-747, stated change not applied): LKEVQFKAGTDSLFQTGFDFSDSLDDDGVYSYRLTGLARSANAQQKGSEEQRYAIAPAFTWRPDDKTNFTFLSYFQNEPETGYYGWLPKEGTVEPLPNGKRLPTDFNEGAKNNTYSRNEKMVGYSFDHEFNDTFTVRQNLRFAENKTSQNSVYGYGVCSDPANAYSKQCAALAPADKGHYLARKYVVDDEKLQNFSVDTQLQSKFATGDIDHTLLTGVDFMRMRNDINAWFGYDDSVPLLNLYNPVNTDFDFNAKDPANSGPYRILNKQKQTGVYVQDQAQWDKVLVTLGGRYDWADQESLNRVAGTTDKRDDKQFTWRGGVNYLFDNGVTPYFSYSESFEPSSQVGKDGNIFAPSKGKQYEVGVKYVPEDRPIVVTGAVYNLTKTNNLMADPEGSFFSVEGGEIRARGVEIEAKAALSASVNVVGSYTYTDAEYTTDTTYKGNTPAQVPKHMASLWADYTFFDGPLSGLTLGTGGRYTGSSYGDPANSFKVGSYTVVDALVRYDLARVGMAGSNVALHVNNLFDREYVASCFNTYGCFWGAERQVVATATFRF

[2] = molecular target: FhuA ΔC/Δ5L_25N (Escherichia coli, UniProt P06971); conditions: for q (slope factor or transition steepness): calculated at the midpoint of the dissociation phase; for ΔRh: decrease in hydrodynamic radius as a result of detergent desolvation; for p (Hill coefficient): four-parameter Hill fit; for p (Hill coefficient) / rmax / rmin / Kd: 200 mM NaCl, 50 mM HEPES; for p (Hill coefficient) / Kd: pH 7.4, 24°C; for rmax: maximum anisotropy at detergent concentrations above the CMC; for rmax / rmin: pH 7.4; for Rh max: maximum hydrodynamic radius of the proteomicelle; for rmin: minimum anisotropy, extrapolated for the lowest detergent concentration; for Kd: read-out: Kd (apparent dissociation constant), midpoint of dose-dependent dissociation phase; for Dr fast: rotational diffusion coefficient under desolvation conditions; for Dr slow: rotational diffusion coefficient under solvation conditions; for ΔG: ΔG = RT ln Kd
FhuA ΔC/Δ5L_25N, sequence (P06971 194-747, stated change not applied): as above

[3] = molecular target: FhuA ΔC/Δ7L_30N (Escherichia coli, UniProt P06971); conditions: for q (slope factor or transition steepness): calculated at the midpoint of the dissociation phase; for ΔRh: decrease in hydrodynamic radius as a result of detergent desolvation; for p (Hill coefficient): four-parameter Hill fit; for p (Hill coefficient) / rmax / rmin / Kd: 200 mM NaCl, 50 mM HEPES; for p (Hill coefficient) / Kd: pH 7.4, 24°C; for rmax: maximum anisotropy at detergent concentrations above the CMC; for rmax / rmin: pH 7.4; for Rh max: maximum hydrodynamic radius of the proteomicelle; for rmin: minimum anisotropy, extrapolated for the lowest detergent concentration; for Kd: read-out: Kd (apparent dissociation constant), midpoint of dose-dependent dissociation phase; for Dr fast: rotational diffusion coefficient under desolvation conditions; for Dr slow: rotational diffusion coefficient under solvation conditions; for ΔG: ΔG = RT ln Kd
FhuA ΔC/Δ7L_30N, sequence (P06971 194-747, stated change not applied): as above

[4] = molecular target: OmpG (Escherichia coli, UniProt P76045, D245C); experiment: biochemical; conditions: for q (slope factor or transition steepness): calculated at the midpoint of the dissociation phase; for ΔRh: decrease in hydrodynamic radius as a result of detergent desolvation; for p (Hill coefficient): four-parameter Hill fit; for rmax: maximum anisotropy at detergent concentrations above the CMC; for rmax / rmin: pH 7.4; for Rh max: maximum hydrodynamic radius of the proteomicelle; for rmin: minimum anisotropy, extrapolated for the lowest detergent concentration; for Dr fast: rotational diffusion coefficient under desolvation conditions; for Dr slow: rotational diffusion coefficient under solvation conditions; for ΔG: ΔG = RT ln Kd
OmpG, sequence (P76045 22-301 D245C): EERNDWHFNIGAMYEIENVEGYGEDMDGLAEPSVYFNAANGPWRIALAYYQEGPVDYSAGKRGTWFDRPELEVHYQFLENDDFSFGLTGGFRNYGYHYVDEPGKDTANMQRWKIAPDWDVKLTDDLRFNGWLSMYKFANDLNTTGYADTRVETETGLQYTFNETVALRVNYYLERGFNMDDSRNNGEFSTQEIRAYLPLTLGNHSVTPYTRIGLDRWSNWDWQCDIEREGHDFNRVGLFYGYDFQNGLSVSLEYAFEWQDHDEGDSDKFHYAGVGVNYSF

[5] = molecular target: acidic β-barrel proteins; experiment: steady-state FP anisotropy, detergent desolvation, acidic β barrels; conditions: physiological pH
Summary of the method: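 Acidic β-barrels: FhuA ΔC/Δ5L, with a GS-rich single-Cys loop replacing turn T7, labeled with Texas Red C2 maleimide in 6 M Gdm-HCl. OmpG D224C labeled in 8 M urea at 1:20 protein:dye. Detergent-refolded protein diluted into wells of varying detergent spanning the CMC, 28 nM final protein. 15 min equilibration, kinetic steady-state anisotropy read, 24 h endpoints covered at 4°C.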

[6] = test system: basic β-barrel proteins; experiment: steady-state FP anisotropy, detergent desolvation, basic β barrels
Summary of the method: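 Basic FhuA variants, C-terminal His6, labeled with 200 μM Texas Red C2 maleimide overnight at room temperature in 6 M Gdm-HCl. Denatured protein refolded by 50-fold dilution into 200 mM NaCl, 50 mM HEPES, pH 7.4, 4°C, detergent above CMC. Then diluted into wells of varying detergent, 28 nM final protein. 15 min equilibration, kinetic anisotropy read, 24 h endpoints at 4°C.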

[7] = anisotropy determined in 6 M Gdm-HCl
[8] = 200 mM NaCl, 50 mM HEPES, pH 7.4, 24°C
[9] = maximum anisotropy at detergent concentrations above the CMC, 200 mM NaCl, 50 mM HEPES, pH 7.4
[10] = maximum hydrodynamic radius of the proteomicelle
[11] = minimum anisotropy, extrapolated for the lowest detergent concentration, 200 mM NaCl, 50 mM HEPES, pH 7.4
[12] = rotational diffusion coefficient under desolvation conditions
[13] = rotational diffusion coefficient under solvation conditions

## Cl.N=C(N)N [Gdm-HCl, guanidinium hydrochloride]
[1]; [7]
  rmax: ~0.16
  rmin: ~0.16
[1]; fully unfolded, most rotationally diffusive protein in 6 M Gdm-HCl
  basal (minimum) anisotropy readout, r1: 0.16 and ~ 0.16
[1]; in 6 M Gdm-HCl
  Dr fast: ~6.0 10^7 s^−1
  Dr slow: ~6.0 10^7 s^−1
  Rh max: 1.4 nm

## CCCCCCCCCCCCOS(=O)(=O)[O-].[Na+] [SDS]
[1]; in 40 mM SDS
  minimum anisotropy value, r0: ~ 0.16

## OC[C@H]1O[C@H](O[C@H]2[C@H](O)[C@@H](O)[C@H](OCCCCC3CCCCC3)O[C@@H]2CO)[C@H](O)[C@@H](O)[C@@H]1O [CYMAL-4, 4-cyclohexyl-1-Butyl-β-D-maltoside]
[2]
  q (slope factor or transition steepness): 0.28 mM⁻¹
  ΔRh: 1.4 ± 0.1 nm
  p (Hill coefficient): 5.2 ± 0.3
  rmax: 0.341 ± 0.001
  Rh max: 2.9 nm
  rmin: 0.166 ± 0.001
  Kd: 5700 ± 100 µM
  Dr fast: 5.6 ± 0.1 10^7 s^−1
  Dr slow: 0.69 ± 0.01 10^7 s^−1
  ΔG: -3.1 ± 0.1 kcal/mol
[3]
  q (slope factor or transition steepness): 0.17 mM⁻¹
  ΔRh: 1.5 ± 0.2 nm
  p (Hill coefficient): 2.3 ± 0.9
  rmax: 0.345 ± 0.004
  Rh max: 2.9 nm
  rmin: 0.168 ± 0.025
  Kd: 4500 ± 1100 µM
  Dr fast: 5.5 ± 1.2 10^7 s^−1
  Dr slow: 0.63 ± 0.05 10^7 s^−1
  ΔG: -3.2 ± 0.1 kcal/mol
[4]
  q (slope factor or transition steepness): 0.25 mM⁻¹
  ΔRh: 1.2 ± 0.1 nm
  Rh max: 2.6 nm
  Dr fast: 5.8 ± 0.1 10^7 s^−1
  Dr slow: 0.90 ± 0.01 10^7 s^−1
  ΔG: -3.2 ± 0.1 kcal/mol
[4]; [8]
  p (Hill coefficient): 6.7 ± 0.1
[4]; 200 mM NaCl, 50 mM HEPES
  rmax: 0.326 ± 0.001
  rmin: 0.163 ± 0.001
[4]; read-out: Kd (apparent dissociation constant), midpoint of dose-dependent dissociation phase, 200 mM NaCl, 50 mM HEPES, pH 7.4, 24°C
  Kd: 4600 ± 100 µM
[1]
  q (slope factor or transition steepness): 0.38 mM⁻¹
  ΔRh: 1.7 ± 0.1 nm
  ΔG: -3.1 ± 0.1 kcal/mol
[1]; 200 mM NaCl, 50 mM HEPES
  p (Hill coefficient): 3.7 ± 0.1
  Kd: 5300 ± 100 µM
[1]; [9]
  rmax: 0.367 ± 0.001
[1]; [10]
  Rh max: 3.6 nm
[1]; [11]
  rmin: 0.242 ± 0.001
[1]; [12]
  Dr fast: 2.6 ± 0.1 10^7 s^−1
[1]; [13]
  Dr slow: 0.36 ± 0.01 10^7 s^−1

## CCCCCCCCCCO[C@@H]1O[C@H](CO)[C@@H](O[C@H]2O[C@H](CO)[C@@H](O)[C@H](O)[C@H]2O)[C@H](O)[C@H]1O [DM, n-decyl-β-D-maltoside]
[2]
  q (slope factor or transition steepness): 1.30 mM⁻¹
  ΔRh: 1.5 ± 0.1 nm
  p (Hill coefficient): 27 ± 3
  rmax: 0.343 ± 0.002
  Rh max: 3.0 nm
  rmin: 0.166 ± 0.003
  Kd: 900 ± 100 µM
  Dr fast: 5.6 ± 0.2 10^7 s^−1
  Dr slow: 0.66 ± 0.03 10^7 s^−1
  ΔG: -4.1 ± 0.1 kcal/mol
[3]
  q (slope factor or transition steepness): 1.07 mM⁻¹
  ΔRh: 1.0 ± 0.1 nm
  p (Hill coefficient): 27 ± 6
  rmax: 0.312 ± 0.001
  Rh max: 2.4 nm
  rmin: 0.168 ± 0.007
  Kd: 900 ± 100 µM
  Dr fast: 1.0 ± 0.1 10^7 s^−1
  Dr slow: 5.5 ± 0.4 10^7 s^−1
  ΔG: -4.1 ± 0.1 kcal/mol
[4]
  Kd: 1800 ± 400 µM
  q (slope factor or transition steepness): 0.064 mM⁻¹
  ΔRh: 0.95 ± 0.04 nm
  Rh max: 2.6 nm
  Dr fast: 3.5 ± 0.2 10^7 s^−1
  Dr slow: 0.89 ± 0.02 10^7 s^−1
  ΔG: -3.7 ± 0.1 kcal/mol
[4]; [8]
  p (Hill coefficient): 4.1 ± 1.2
[4]; 200 mM NaCl, 50 mM HEPES
  rmax: 0.327 ± 0.001
  rmin: 0.214 ± 0.005
[5]
  Kd: ~1800 µM
[1]
  q (slope factor or transition steepness): 0.072 mM⁻¹
  ΔRh: 1.6 ± 0.1 nm
  ΔG: -3.8 ± 0.1 kcal/mol
[1]; 200 mM NaCl, 50 mM HEPES
  p (Hill coefficient): 3.5 ± 0.5
  Kd: 1700 ± 100 µM
[1]; [9]
  rmax: 0.360 ± 0.001
[1]; [10]
  Rh max: 3.3 nm
[1]; [11]
  rmin: 0.219 ± 0.005
[1]; [12]
  Dr fast: 3.3 ± 0.2 10^7 s^−1
[1]; [13]
  Dr slow: 0.44 ± 0.01 10^7 s^−1
[6]; basic FhuA proteins, pH 7.4
  Hill cooperativity p: ~ 27
[6]; physiological pH
  Kd: ~900 µM
